Experimental data reported in ChEMBL document CHEMBL5724801, “EUbOPEN Chemogenomics Library - Multiplex” (2024).
Several values for one entry are separate records, joined by “and”; a condition that tells them apart may be missing. Identical values can stand only once.

The compounds below were run on U2OS (assay: Multiplex assay against U2OS). Settings: human, 12 h, 1 µM, compound concentration 1 uM.
Format: toxicity, cell-based
Procedure, shortened: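 Imaging took place on a CQ1 microscope at 37°C and 5% CO2 once compound had been added to live cells stained at seeding with Hoechst33342, BioTracker Green Microtubule Cytoskeleton Dye, MitoTracker Red and Annexin V Alexa Fluor 680. CellPathfinder machine-learning gating classed cells as Hoechst high-intensity objects or normal cells, classed normal cells as having healthy, pyknosed or fragmented nuclei, and classed pyknosed cells as mitotic or apoptotic. Tubulin, mitochondrial-mass and membrane-permeability phenotypes are per cents of the healthy-nucleus cells.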

| Structure (SMILES) | Population Apoptotic (%) | Population Fragmented Nuclei (%) | Population Healthy Nuclei (%) | Population Hoechst High Intensity Objects (%) | Population Membrane Permeable-Phenotype (%) | Population Mitochondria Different-Phenotype (%) | Population Mitotic Cells (%) | Population Normal (%) | Population Pyknosed Nuclei (%) | Population Tubulin-Different-Phenotype (%) |
| --- | --- | --- | --- | --- | --- | --- | --- | --- | --- | --- |
| COc1ccc(CC(=O)NC(N/C(=N/C#N)Nc2cccc3ncccc23)C(C)(C)C)cc1OC (stereo not given) | 40.91% and 47.06% | 2.4% and 0.62% | 91.73% and 88.89% | 0% | 1.16% and 5.56% | 0.87% and 4.86% | 59.09% and 52.94% | 100% | 5.87% and 10.49% | 0.87% and 0.69% |
| CCCn1c(=O)c2[nH]c(C3CCCC3)nc2n(CCC)c1=O [1,3-DIPROPYL-8-CYCLOPENTYLXANTHINE [DPCPX]] | 87% and 93% | 25% and 15% | 64% and 72% | 1% and 0% | 1% and 7% | 3% and 4% | 12% and 6% | 98% and 100% | 9% and 12% | 1% and 5% |

Same assay, conditions: human, 12 h, 1 µM, compound concentration 1 uM

| Structure (SMILES) | Total Cell Count |
| --- | --- |
| COc1ccc(CC(=O)NC(N/C(=N/C#N)Nc2cccc3ncccc23)C(C)(C)C)cc1OC (stereo not given) | 375 and 162 |
| CCCn1c(=O)c2[nH]c(C3CCCC3)nc2n(CCC)c1=O [1,3-DIPROPYL-8-CYCLOPENTYLXANTHINE [DPCPX]] | 250 and 125 |

Same assay, conditions: human, 12 h, 10 µM, compound concentration 10 uM

| Structure (SMILES) | Population Apoptotic (%) | Population Fragmented Nuclei (%) | Population Healthy Nuclei (%) | Population Hoechst High Intensity Objects (%) | Population Membrane Permeable-Phenotype (%) | Population Mitochondria Different-Phenotype (%) | Population Mitotic Cells (%) | Population Normal (%) | Population Pyknosed Nuclei (%) | Population Tubulin-Different-Phenotype (%) |
| --- | --- | --- | --- | --- | --- | --- | --- | --- | --- | --- |
| COc1ccc(CC(=O)NC(N/C(=N/C#N)Nc2cccc3ncccc23)C(C)(C)C)cc1OC (stereo not given) | 51.35% and 40% | 1.67% and 2.27% | 88.02% and 82.58% | 0% | 1.27% and 3.67% | 0.63% and 8.26% | 48.65% and 60% | 100% | 10.31% and 15.15% | 1.58% and 0.92% |
| CCCn1c(=O)c2[nH]c(C3CCCC3)nc2n(CCC)c1=O [1,3-DIPROPYL-8-CYCLOPENTYLXANTHINE [DPCPX]] | 68% and 100% | 30% and 21% | 60% and 69% | 2% and 3% | 5% and 6% | 1% and 9% |  | 97% and 96% | 9% and 8% | 3% |

Same assay, conditions: human, 12 h, 10 µM, compound concentration 10 uM

| Structure (SMILES) | Total Cell Count |
| --- | --- |
| COc1ccc(CC(=O)NC(N/C(=N/C#N)Nc2cccc3ncccc23)C(C)(C)C)cc1OC (stereo not given) | 359 and 132 |
| CCCn1c(=O)c2[nH]c(C3CCCC3)nc2n(CCC)c1=O [1,3-DIPROPYL-8-CYCLOPENTYLXANTHINE [DPCPX]] | 206 and 96 |

Same assay, conditions: human, 24 h, 1 µM, compound concentration 1 uM

| Structure (SMILES) | Population Apoptotic (%) | Population Fragmented Nuclei (%) | Population Healthy Nuclei (%) | Population Hoechst High Intensity Objects (%) | Population Membrane Permeable-Phenotype (%) | Population Mitochondria Different-Phenotype (%) | Population Mitotic Cells (%) | Population Normal (%) | Population Pyknosed Nuclei (%) | Population Tubulin-Different-Phenotype (%) |
| --- | --- | --- | --- | --- | --- | --- | --- | --- | --- | --- |
| COc1ccc(CC(=O)NC(N/C(=N/C#N)Nc2cccc3ncccc23)C(C)(C)C)cc1OC (stereo not given) | 33.33% and 61.54% | 1.96% and 2.31% | 85.66% and 85.65% | 0% | 1.15% and 3.78% | 0.46% and 6.49% | 66.67% and 38.46% | 100% | 12.38% and 12.04% | 0.92% and 0% |
| CCCn1c(=O)c2[nH]c(C3CCCC3)nc2n(CCC)c1=O [1,3-DIPROPYL-8-CYCLOPENTYLXANTHINE [DPCPX]] | 83% and 87% | 24% and 13% | 68% and 74% | 3% and 2% | 5% and 8% | 3% | 16% and 12% | 96% and 97% | 7% and 11% | 4% |

Same assay, conditions: human, 24 h, 1 µM, compound concentration 1 uM

| Structure (SMILES) | Total Cell Count |
| --- | --- |
| COc1ccc(CC(=O)NC(N/C(=N/C#N)Nc2cccc3ncccc23)C(C)(C)C)cc1OC (stereo not given) | 509 and 216 |
| CCCn1c(=O)c2[nH]c(C3CCCC3)nc2n(CCC)c1=O [1,3-DIPROPYL-8-CYCLOPENTYLXANTHINE [DPCPX]] | 261 and 138 |

Same assay, conditions: human, 24 h, 10 µM, compound concentration 10 uM

| Structure (SMILES) | Population Apoptotic (%) | Population Fragmented Nuclei (%) | Population Healthy Nuclei (%) | Population Hoechst High Intensity Objects (%) | Population Membrane Permeable-Phenotype (%) | Population Mitochondria Different-Phenotype (%) | Population Mitotic Cells (%) | Population Normal (%) | Population Pyknosed Nuclei (%) | Population Tubulin-Different-Phenotype (%) |
| --- | --- | --- | --- | --- | --- | --- | --- | --- | --- | --- |
| COc1ccc(CC(=O)NC(N/C(=N/C#N)Nc2cccc3ncccc23)C(C)(C)C)cc1OC (stereo not given) | 35.56% and 50% | 1.44% and 1.79% | 89.32% and 87.5% | 0% | 1.61% and 2.04% | 0.46% and 4.08% | 64.44% and 50% | 100% | 9.24% and 10.71% | 2.07% and 0.68% |
| CCCn1c(=O)c2[nH]c(C3CCCC3)nc2n(CCC)c1=O [1,3-DIPROPYL-8-CYCLOPENTYLXANTHINE [DPCPX]] | 89% and 100% | 27% and 21% | 64% and 71% | 2% and 4% | 7% and 3% | 0% and 3% | 10% and 0% | 97% and 95% | 8% and 6% | 0% |

Same assay, conditions: human, 24 h, 10 µM, compound concentration 10 uM

| Structure (SMILES) | Total Cell Count |
| --- | --- |
| COc1ccc(CC(=O)NC(N/C(=N/C#N)Nc2cccc3ncccc23)C(C)(C)C)cc1OC (stereo not given) | 487 and 168 |
| CCCn1c(=O)c2[nH]c(C3CCCC3)nc2n(CCC)c1=O [1,3-DIPROPYL-8-CYCLOPENTYLXANTHINE [DPCPX]] | 234 and 120 |

Same assay, conditions: human, 48 h, 1 µM, compound concentration 1 uM

| Structure (SMILES) | Population Apoptotic (%) | Population Fragmented Nuclei (%) | Population Healthy Nuclei (%) | Population Hoechst High Intensity Objects (%) | Population Membrane Permeable-Phenotype (%) | Population Mitochondria Different-Phenotype (%) | Population Mitotic Cells (%) | Population Normal (%) | Population Pyknosed Nuclei (%) | Population Tubulin-Different-Phenotype (%) |
| --- | --- | --- | --- | --- | --- | --- | --- | --- | --- | --- |
| COc1ccc(CC(=O)NC(N/C(=N/C#N)Nc2cccc3ncccc23)C(C)(C)C)cc1OC (stereo not given) | 60.47% and 47.73% | 1.92% and 2.62% | 88.91% and 85.86% | 0% | 0.36% and 2.13% | 0.36% and 2.74% | 39.53% and 52.27% | 100% | 9.17% and 11.52% | 0.96% and 0.61% |
| CCCn1c(=O)c2[nH]c(C3CCCC3)nc2n(CCC)c1=O [1,3-DIPROPYL-8-CYCLOPENTYLXANTHINE [DPCPX]] | 86% and 92% | 20% and 17% | 69% | 1% and 2% | 3% and 8% | 1% and 4% | 13% and 8% | 98% and 97% | 10% and 13% | 2% and 3% |

Same assay, conditions: human, 48 h, 1 µM, compound concentration 1 uM

| Structure (SMILES) | Total Cell Count |
| --- | --- |
| COc1ccc(CC(=O)NC(N/C(=N/C#N)Nc2cccc3ncccc23)C(C)(C)C)cc1OC (stereo not given) | 938 and 382 |
| CCCn1c(=O)c2[nH]c(C3CCCC3)nc2n(CCC)c1=O [1,3-DIPROPYL-8-CYCLOPENTYLXANTHINE [DPCPX]] | 364 and 196 |

Same assay, conditions: human, 48 h, 10 µM, compound concentration 10 uM

| Structure (SMILES) | Population Apoptotic (%) | Population Fragmented Nuclei (%) | Population Healthy Nuclei (%) | Population Hoechst High Intensity Objects (%) | Population Membrane Permeable-Phenotype (%) | Population Mitochondria Different-Phenotype (%) | Population Mitotic Cells (%) | Population Normal (%) | Population Pyknosed Nuclei (%) | Population Tubulin-Different-Phenotype (%) |
| --- | --- | --- | --- | --- | --- | --- | --- | --- | --- | --- |
| COc1ccc(CC(=O)NC(N/C(=N/C#N)Nc2cccc3ncccc23)C(C)(C)C)cc1OC (stereo not given) | 53.62% and 57.5% | 3.32% and 2.81% | 89.53% and 83.16% | 0% | 0.93% and 3.38% | 0.35% and 2.53% | 46.38% and 42.5% | 100% | 7.15% and 14.04% | 1.62% and 0.84% |
| CCCn1c(=O)c2[nH]c(C3CCCC3)nc2n(CCC)c1=O [1,3-DIPROPYL-8-CYCLOPENTYLXANTHINE [DPCPX]] | 77% and 100% | 24% and 19% | 62% and 73% | 2% and 3% | 4% and 5% | 1% and 3% | 22% and 0% | 97% and 96% | 12% and 6% | 3% and 0% |

Same assay, conditions: human, 48 h, 10 µM, compound concentration 10 uM

| Structure (SMILES) | Total Cell Count |
| --- | --- |
| CCCn1c(=O)c2[nH]c(C3CCCC3)nc2n(CCC)c1=O [1,3-DIPROPYL-8-CYCLOPENTYLXANTHINE [DPCPX]] | 322 and 165 |
